# GASC-1 inh: inhibitors of GASC-1 histone demethylase, primary screen, biochemical, fluorescence, DELFIA europium; Lysine-specific demethylase 4C (Homo sapiens), Q9H3R0; 330,000 tested, 0.069% active; GST-JMJD2C(1-420) H3K9me3 demethylation; inhibition, % at 2.35 µM;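 active = more than half of a compound's replicate wells show inhibition beyond 50%, single wells judged on their own value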;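 note: signal counts dimethyl H3K9 product captured on neutravidin plate; 0% = median of DMSO wells and 100% = 0.3 times that DMSO median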
# Hep lipid drop: inhibitors of hepatocyte lipid droplet formation, primary screen, imaging, high-throughput imaging, BODIPY stain | AML12 mouse hepatocytes, oleate lipid droplets | inhibition, % at 6.5 µM | 240,000 tested, 0.4% active;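 active = lipid droplet intensity inhibited by at least 50%, with more than 500 cells counted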
#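 Material – mouse AML12 hepatocyte cell line, fixed after treatment · Compound dosing – one dose, 6.5 µM compound · Times – compound with oleate, overnight · Measured by – Image-based BODIPY and DAPI two-channel analysis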
# procasp7 counter: procaspase-7 activators, primary screen, counter-screen for procaspase-3 activator project, biochemical, absorbance, HTS, human. 330,000 tested, 0.093% active. activation, % at 8.5 µM. recombinant procaspase-7, Ac-DEVD-pNA absorbance 405 nm; D23A/D198A/D206A triple mutant, cannot self-cleave; scale: DMSO 0, 5 µM enzyme 100. AID 463210, 2010. Caspase-7 (Homo sapiens), P55210;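 active = percent activation above the screen-wide mean plus 3 SD, cut at about 25% in these data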
#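 System: Uncleavable procaspase-7 mutant enzyme; Amount: 2 µM procaspase-7 mutant as dispensed; Schedule: 1 h compound preincubation, 2 h substrate cleavage, 25 °C; Measured by: 405 nm absorbance of p-nitroaniline; Evaluation: percent activation from buffer-corrected 0–120 min absorbance change; Control set: low DMSO alone, high DMSO plus 5 µM PC-7.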
# GRK2 inh: compounds blocking aptamer binding on GRK2 – biochemical, human GRK2, bead flow cytometry, HTS, primary screen. Beta-adrenergic receptor kinase 1 (Homo sapiens), P25098. AID 488847, 2010. FAM-aptamer displacement from GRK2. 330,000 tested, 0.59% active. inhibition of aptamer binding, % at 10 µM;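 active = inhibition of aptamer binding above 40%, roughly 3 SD of noise, on plates passing a quality check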;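 note: median bead fluorescence of bound FAM aptamer so fluorescent compounds give negative values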
# VLA-4 inh: inhibition in human VLA-4 binding assay, primary screen, VLA-4 allosteric modulator project, MLPCN library, flow cytometry, VLA-4 expressing cells. 330,000 tested, 0.2% active. AID 2557, 2010. ligand binding flow cytometry. inhibition, % (about 7 µM as worked out from the volumes in the protocol). Integrin alpha-4 (Homo sapiens), P13612; in the data active = inhibition above about 50%
# Target sequence (P13612 whole entry, looked up): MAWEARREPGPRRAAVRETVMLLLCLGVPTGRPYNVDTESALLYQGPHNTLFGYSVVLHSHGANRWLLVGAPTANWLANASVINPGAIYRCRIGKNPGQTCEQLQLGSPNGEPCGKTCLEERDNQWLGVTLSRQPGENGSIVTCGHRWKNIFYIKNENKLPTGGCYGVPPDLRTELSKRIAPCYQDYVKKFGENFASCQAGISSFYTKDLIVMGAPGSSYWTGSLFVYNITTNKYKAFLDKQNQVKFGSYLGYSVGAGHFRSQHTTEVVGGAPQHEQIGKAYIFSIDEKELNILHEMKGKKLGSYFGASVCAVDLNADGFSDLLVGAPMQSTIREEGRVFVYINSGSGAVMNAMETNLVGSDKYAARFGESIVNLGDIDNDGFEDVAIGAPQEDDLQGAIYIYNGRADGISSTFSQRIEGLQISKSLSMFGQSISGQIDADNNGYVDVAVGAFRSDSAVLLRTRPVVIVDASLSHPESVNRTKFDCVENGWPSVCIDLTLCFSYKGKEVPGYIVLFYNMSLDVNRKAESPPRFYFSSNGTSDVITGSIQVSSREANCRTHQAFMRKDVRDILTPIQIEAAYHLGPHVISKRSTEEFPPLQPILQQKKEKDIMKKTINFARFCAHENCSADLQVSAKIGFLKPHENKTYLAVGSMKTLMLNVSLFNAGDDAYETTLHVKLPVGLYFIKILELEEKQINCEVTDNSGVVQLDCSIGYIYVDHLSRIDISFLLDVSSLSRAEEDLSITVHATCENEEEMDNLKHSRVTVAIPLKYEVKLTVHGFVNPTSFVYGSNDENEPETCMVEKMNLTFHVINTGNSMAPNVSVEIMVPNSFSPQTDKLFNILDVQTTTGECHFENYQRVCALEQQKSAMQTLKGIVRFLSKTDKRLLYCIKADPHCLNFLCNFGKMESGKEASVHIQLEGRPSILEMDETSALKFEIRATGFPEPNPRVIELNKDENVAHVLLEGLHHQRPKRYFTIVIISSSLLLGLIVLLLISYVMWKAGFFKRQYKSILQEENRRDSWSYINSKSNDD
# proCasp3 act: activators of human procaspase-3 D3A mutant, primary screen, biochemical, absorbance, PC-3 D3A mutant, single concentration; Caspase-3 (Homo sapiens), P42574; recombinant procaspase-3 D3A, Ac-DEVD-pNA absorbance 405 nm; activation, % at 8.5 µM; 330,000 tested, 0.11% active; AID 463141, 2010;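 active = activation above the mean of all tested compounds plus 3 SD, cut at about 21% in these data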;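 note: 0% = DMSO alone and 100% = DMSO wells spiked with extra 5 µM PC-3 D3A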
#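 Compound: 8.5 µM single point, 0.8% DMSO / Material: Autoprocessing-dead procaspase-3 D3A mutant enzyme / Timing: 1 h preincubation plus 2 h reaction at 25 °C / Medium: Zinc-free HEPES/NaCl buffer with 0.01% Triton X-100 at pH 7.4 / Technique: 405 nm absorbance of p-nitroaniline, reads at 0 and 120 min / Repeats: one well per compound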
# Lipid drop inh: hepatocyte lipid droplet accumulation inhibitors, confirmation, imaging, AML12 mouse hepatocytes, single concentration, high-content | BODIPY lipid droplet imaging; droplets induced with 100 µM oleic acid | inhibition, % at 5.2 µM | shares compounds with Hep lipid drop | 870 tested, 65% active;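 active = inhibition of lipid droplet metric at least 50%, with more than 300 cells in each of four replicates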;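 note: plate controls were DMSO with oleic acid for no effect and 5 µM Triacsin-C for full effect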
# AML12 cytotox: AML12 hepatocyte cytotoxicity, counter-screen for hepatic lipid droplet formation project, imaging, DAPI nuclear morphology imaging. shares compounds with Hep lipid drop. AML12 mouse hepatocytes; active compounds read high; cells fed 100 µM oleate overnight. z-score at 5 µM. 870 tested, 3% active. AID 463200, 2010; in the data active = z-score above about 6.3;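 note: compound exposure lasted overnight at 37 °C before fixation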
# AML12 tox conf: AML12 hepatocyte cytotoxicity, confirmation, cytotoxicity control for hepatic lipid droplet formation project, cell-based, single concentration. shares compounds with Hep lipid drop. AML12 mouse hepatocyte viability, ATP luminescence; cells loaded with 100 µM oleic acid. cytotoxicity, % at 50 µM. 530 tested, under 10 active. AID 463219, 2010;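 active = cytotoxicity above 50% in each of four replicates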;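 note: compound exposure lasted overnight at 37 °C before the ATP read; 0% = DMSO-treated cells and 100% = wells with no cells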
# An asterisk follows results filed as active; i = inactive; . = no result shown. In the library only some 1.3% were active in any assay of this set; here they are far more common.
SMILES,GASC-1 inh,Hep lipid drop,procasp7 counter,GRK2 inh,VLA-4 inh,proCasp3 act,Lipid drop inh,AML12 cytotox,AML12 tox conf
CCOC(=O)/C(C(=O)Nc1ccccc1Cl)=C1/NC(C)(C)Cc2ccccc21,7,53*,0,0,-11,-3,32,0.35,.
CCOc1ccccc1Nc1nnc(SCC(=O)Nc2nc(-c3ccc(OC)cc3)cs2)s1,3,91*,1,0,11,2,104*,0.27,6
Cn1cc(CNCC2CCCO2)c(-c2ccc(Oc3ccccc3)cc2)n1 (stereo unspecified),2,-18,6,0,20,8,.,.,.
COc1ccc(NC(=O)N(C)C[C@H]2Oc3ccc(NC(=O)Nc4c(C)noc4C)cc3C(=O)N([C@H](C)CO)C[C@@H]2C)cc1,24,.,-8,3,-9,8,.,.,.
CN(C)c1ccc(N=Nc2ccccc2Br)cc1,6,67*,10,2,-5,-4,113*,0.039,81*
CC(OC(=O)c1ccc(=O)n(Cc2ccccc2)n1)C(=O)Nc1cccc(Cl)c1 (stereo unspecified),9,.,-5,0,14,6,.,.,.
CCn1cc(C(=O)NCCCN(CC(C)C)CC(C)C)c(=O)c2cc(S(=O)(=O)N(C)C3CCCCC3)ccc21,3,69*,-9,2,6,8,24,-0.027,.
CCOc1nc(-c2ccncc2)nc2ccccc12,-25,53*,-4,2,2,4,32,-0.32,.
COc1ccc(C(C)=O)cc1CC(=O)NCCCn1ccnc1,-5,-1,-5,0,3,4,.,.,.
Cc1oc2ccc(OCc3ccc(F)cc3Cl)cc2c1C(=O)O,3,57*,0,2,2,2,36,-1,.
CC1(C)OC(c2ccccc2)=C/C(=C/C=C2C(=O)c3ccccc3C2=O)O1,-6,73*,6,4,-187,-1,27,0.25,.
CCCCCCNC(=O)c1cn(CC)c2cc(N3CCN(C)CC3)c(F)cc2c1=O,2,53*,8,0,38,4,27,0.62,.
c1ccc(CSc2nnc(Cc3ccccc3)o2)cc1,2,.,-9,0,13,4,.,.,.
CCC(=O)N(Cc1cc(=O)[nH]c2ccccc12)c1ccccc1,2,0,-2,4,4,4,.,.,.
Cn1c(=O)c2c(nc(SCC(=O)NCc3ccc4c(c3)OCO4)n2Cc2ccc(F)cc2)n(C)c1=O,-12,-28,-3,0,0,5,.,.,.
O=C(NCc1ccccc1)C(c1ccccc1F)N(C(=O)c1csnn1)C1CCCC1 (stereo unspecified),i,71*,-2,0,8,5,92*,-0.75,12
O=C(CN1CCN(Cc2ccccc2)CC1)Nc1ccccc1-c1ccccc1,-5,-36,14,2,10,4,.,.,.
CCNc1ccc(S(=O)(=O)N2CCCCC2)cn1,3,.,0,0,4,7,.,.,.
Cc1ccc2nc(Nc3ccc(F)cc3)c3nncn3c2c1,4,59*,2,0,11,-2,58,-0.34,17
COc1ccc(NC(=O)[C@H](C)NC(=O)[C@@H]2Cc3ccccc3CN2C(=O)OC(C)(C)C)cc1,-9,55*,8,4,-4,1,91*,-1.1,9
N=c1c(C(=O)NCCN2CCOCC2)cc2c(=O)n3ccccc3nc2n1CCCN1CCOCC1,-13,52*,-11,0,7,-22,16,-0.46,.
CC1Cc2cc(S(=O)(=O)NCCC(=O)N(C)Cc3ccccc3)ccc2N1C(=O)C1CC1 (stereo unspecified),2,61*,3,0,9,5,67*,-0.84,21
COc1ccc(Cl)cc1NC(=O)CN(C)C(=O)Cc1ccc2c(c1)CCC2,20,52*,5,1,9,-2,85*,0.13,19
COc1ccc(-c2csc(NNC3=NCCCCC3)n2)cc1,39,115*,-30,0,0,-25,112*,-0.25,32
CC(C)(C)c1cc(Br)c(O)c(N=Nc2ccc(S(=O)(=O)N3CCOCC3)cc2)c1,2,56*,5,6,-4,-2,102*,-0.35,18
SMILES,GASC-1 inh,Hep lipid drop,procasp7 counter,GRK2 inh,VLA-4 inh,proCasp3 act,Lipid drop inh,AML12 cytotox,AML12 tox conf
COc1ccc(CNC(=O)C2CCN(c3nc(OC)nc(OC)n3)CC2)cc1,-2,.,12,1,14,1,.,.,.
Cc1ccc(-n2nc3c(=O)n(CC(=O)NC(C)CCc4ccccc4)nc(C)c3c2C)cc1 (stereo unspecified),-1,88*,5,0,7,1,77*,-0.48,5
CCOCC(=O)Nc1ccc2c(c1)N(S(=O)(=O)c1cccs1)CCC2,-31,.,4,0,3,7,.,.,.
O=C(Cn1c(=O)c2cccn2c2ccccc21)NCCCN1CCCCC1,0,-18,-1,0,3,3,.,.,.
CCCc1cc(=O)[nH]c(SCC)n1,0,.,8,1,1,6,.,.,.
CN(c1ccccc1)S(=O)(=O)c1ccc(C(=O)N2CCc3ccccc3C2)cc1,-7,-5,3,0,3,-5,.,.,.
CCn1c(SCC(=O)Nc2nnc(C)s2)nnc1-c1ccncc1,-3,20,2,0,-8,12,.,.,.
